Experimental data taken from publication PMC4725056 (Nature chemistry, 2015).

Key:
Format in all cases: cell-based, human
[1] = tested on: p-AMPK and p-ACC1 in H1299 cells; test: AMPK and ACC1 phosphorylation; settings: together with DC_AC50 (10 μM), 12 hours
[2] = tested on: H1299 cells; test: Measurement of ROS production; settings: pretreated with 1 mM or 3 mM NAC for one hour, followed by 5 μM DC_AC50 for 12 hours
[3] = tested on: lung cancer H1299 cells; test: Cell proliferation; settings: DC_AC50 (10 μM)
[4] = tested on: H1299 cells; test: Total cellular copper content by inductively coupled plasma mass spectrometry; settings: copper chelator control
Summary of the method: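 Total cellular copper in H1299 cells measured by inductively coupled plasma mass spectrometry after test-compound treatment; tetrathiomolybdate served as the copper-chelator control.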

[5] = tested on: H1299 cells; test: Lipid biosynthesis; settings: 10 μM compound C together with DC_AC50

| SMILES | rescue of DC_AC50-induced AMPK and ACC1 phosphorylation [1] | rescue of DC_AC50-induced ROS increase [2] | rescue of cell-proliferation inhibition by DC_AC50 [3] | decrease of the total cellular copper content [4] [%] | rescue of lipid biosynthesis reduced by DC_AC50 [5] |
| --- | --- | --- | --- | --- | --- |
| CC(=O)N[C@@H](CS)C(=O)O [NAC, N-acetyl-L-cysteine] | failed to rescue | rescued almost completely | partially rescued |  |  |
| [SH-].[SH-].[S]=[Mo]=[S] [TM, tetrathiomolybdate] |  |  |  | ~40 |  |
| c1cc(-c2cnn3cc(-c4ccc(OCCN5CCCCC5)cc4)cnc23)ccn1 [compound C] | almost completely reversed |  | partially rescued |  | recovered |
